Laboratory results from ChEMBL document CHEMBL4732237, “Discovery of 4-alkoxy-2-aryl-6,7-dimethoxyquinolines as a new class of topoisomerase I inhibitors endowed with potent in vitro anticancer activity” (2021).

Legend:
[1] = system: A549; assay: Growth inhibition of human A549 cells incubated for 48 hrs by sulforhodamine B assay; type: functional
In short: (§1)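 NCI five-dose screen covering 0.01–100 µM, prepared as 10-fold or ½-log dilutions from DMSO stock. Cells in RPMI 1640 with 5% FBS were exposed for 48 h at 37 °C after 24 h preincubation. Adherent cells were fixed with TCA (final 10%) and suspension cells were settled before fixing. Stain was SRB, read at 515 nm. GI50 = 50% reduction in net protein increase versus control, with Tz taken at drug addition.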

[2] = system: HOP-62; assay: Growth inhibition of human HOP-62 cells incubated for 48 hrs by sulforhodamine B assay; type: functional; in short: as §1
[3] = system: HOP-92; assay: Growth inhibition of human HOP-92 cells incubated for 48 hrs by sulforhodamine B assay; type: functional; in short: as §1
[4] = system: HCT-15; assay: Growth inhibition of human HCT-15 cells incubated for 48 hrs by sulforhodamine B assay; type: functional; in short: as §1
[5] = system: SF-539; assay: Growth inhibition of human SF-539 cells incubated for 48 hrs by sulforhodamine B assay; type: functional
In short: (§2)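 NCI five-dose screen (0.01–100 µM; five concentrations plus control). Cells grown in RPMI 1640/5% FBS/2 mM L-glutamine and preincubated 24 h, with time-zero plates TCA-fixed. Drug exposure 48 h at 37 °C, followed by SRB protein staining and reading at 515 nm. GI50 is the concentration at [(Ti-Tz)/(C-Tz)]×100 = 50.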

[6] = system: SK-MEL-5; assay: Growth inhibition of human SK-MEL-5 cells incubated for 48 hrs by sulforhodamine B assay; type: functional; in short: as §2
[7] = system: OVCAR-8; assay: Growth inhibition of human OVCAR-8 cells incubated for 48 hrs by sulforhodamine B assay; type: functional; in short: as §2
[8] = system: MCF7; assay: Growth inhibition of human MCF7 cells incubated for 48 hrs by sulforhodamine B assay; type: functional; in short: as §1
[9] = Growth inhibition of human leukemia cell line incubated for 48 hrs by sulforhodamine B assay; type: functional; details: leukaemia cell line
In short: (§3)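 NCI-60 five-dose screen. Cells in RPMI 1640 with 5% FBS and 2 mM L-glutamine were plated at 5000–40,000 cells/well and preincubated 24 h at 37 °C, 5% CO2. Drugs in DMSO were given at five serial 10-fold or ½-log dilutions for 48 h. Adherent cells fixed with 10% TCA (final); suspension cells fixed after settling. SRB stained; A515. GI50 from [(Ti-Tz)/(C-Tz)]x100 = 50.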

[10] = Growth inhibition of human Non-small cell lung cancer cell line incubated for 48 hrs by sulforhodamine B assay; type: functional; in short: as §3
[11] = system: Colon cancer cell line; assay: Growth inhibition of human colon cancer cell line incubated for 48 hrs by sulforhodamine B assay; type: functional; in short: as §3
[12] = system: CNS carcinoma cell; assay: Growth inhibition of human CNS carcinoma cell incubated for 48 hrs by sulforhodamine B assay; type: functional; in short: as §3
[13] = system: Melanoma cell line; assay: Growth inhibition of human Melanoma cell line incubated for 48 hrs by sulforhodamine B assay; type: functional; in short: as §3
[14] = system: Ovarian cancer cell line; assay: Growth inhibition of human Ovarian cancer cell line incubated for 48 hrs by sulforhodamine B assay; type: functional; in short: as §3
[15] = Growth inhibition of human Renal cancer cell line incubated for 48 hrs by sulforhodamine B assay; type: functional; in short: as §3
[16] = Growth inhibition of human Prostate tumor cell line incubated for 48 hrs by sulforhodamine B assay; type: functional; in short: as §3
[17] = Growth inhibition of human Breast cancer cell line incubated for 48 hrs by sulforhodamine B assay; type: functional; in short: as §3
[18] = molecular target: T1, DNA topoisomerase 1 (Homo sapiens) (UniProt P11387); assay: Inhibition of recombinant human TOPO1 assessed as TOP1-DNA cleavage complexes at 1 uM using 3'-[32-P]-117 labeled bp DNA as substrate incubated for 30 mins by SDS-PAGE analysis relative to control
T1 sequence (whole entry): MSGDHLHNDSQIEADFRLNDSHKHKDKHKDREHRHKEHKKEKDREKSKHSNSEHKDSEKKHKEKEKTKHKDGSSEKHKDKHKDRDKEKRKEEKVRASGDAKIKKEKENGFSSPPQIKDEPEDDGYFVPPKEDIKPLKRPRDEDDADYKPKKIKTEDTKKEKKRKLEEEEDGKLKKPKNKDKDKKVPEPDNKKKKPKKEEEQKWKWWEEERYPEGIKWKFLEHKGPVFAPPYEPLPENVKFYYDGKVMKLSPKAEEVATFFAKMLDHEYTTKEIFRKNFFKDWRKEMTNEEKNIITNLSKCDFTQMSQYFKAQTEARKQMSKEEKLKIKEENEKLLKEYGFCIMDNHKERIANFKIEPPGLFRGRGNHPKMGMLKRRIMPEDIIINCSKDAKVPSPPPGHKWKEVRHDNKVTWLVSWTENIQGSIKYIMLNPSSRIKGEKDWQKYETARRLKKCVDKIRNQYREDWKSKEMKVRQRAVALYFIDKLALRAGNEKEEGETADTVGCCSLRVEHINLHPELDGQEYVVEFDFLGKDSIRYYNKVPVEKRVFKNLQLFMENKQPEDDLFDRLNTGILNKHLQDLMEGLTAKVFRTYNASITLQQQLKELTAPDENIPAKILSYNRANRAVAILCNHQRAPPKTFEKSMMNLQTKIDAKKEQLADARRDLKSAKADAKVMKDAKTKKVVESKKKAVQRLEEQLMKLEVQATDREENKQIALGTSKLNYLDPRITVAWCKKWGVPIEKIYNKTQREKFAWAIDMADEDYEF

| Structure (SMILES) | GI50 [1] [nM] | GI50 [2] [nM] | GI50 [3] [nM] | GI50 [4] [nM] | GI50 [5] [nM] | GI50 [6] [nM] | GI50 [7] [nM] | GI50 [8] [nM] | LC50 [9] [nM] | TGI [9] [nM] | LC50 (concentration killing 50% of cells) [10] [nM] | TGI [10] [nM] | LC50 [11] [nM] | TGI [11] [nM] | LC50 [12] [nM] | TGI [12] [nM] | LC50 (50% lethal concentration) [13] [nM] | TGI [13] [nM] | LC50 [14] [nM] | inhibition [18] [%] | also measured |
| --- | --- | --- | --- | --- | --- | --- | --- | --- | --- | --- | --- | --- | --- | --- | --- | --- | --- | --- | --- | --- | --- |
| COc1cc2nc(-c3ccc(C(F)(F)F)cc3)cc(OCCCN3CCCC3)c2cc1OC | 653 | 1030 | 460 | 416 | 1870 | 247 | 806 | 976 | 81600 | 6170 | 57900 | 12700 | 50400 | 8070 | 44900 | 11700 | 23700 | 4080 | 81000 | 0 | TGI [6]: 645 nM; TGI [14]: 28100 nM; LC50 (concentration giving 50% net cell kill) [15]: 40100 nM; TGI [15]: 10200 nM; LC50 (concentration killing 50% of cells) [16]: 89500 nM; TGI [16]: 16800 nM; LC50 [17]: 40800 nM; TGI [17]: 6800 nM |
| COc1cc2nc(-c3ccc(Cl)cc3)cc(OCCCN3CCC(O)CC3)c2cc1OC | 2200 | 1980 | 1250 | 763 | 2280 | 1270 | 2000 | 1600 |  |  |  |  |  |  |  |  |  |  |  | 20 |  |
| COc1cc2nc(-c3ccc(Cl)cc3)cc(OCCCN3CCCC3)c2cc1OC | 1520 | 1380 | 850 | 567 | 2440 | 961 | 1190 | 1330 | 32000 | 4990 | 39700 | 10400 | 39100 | 8310 | 33500 | 10100 | 14600 | 4260 | 55100 | 20 | TGI [14]: 14800 nM; LC50 (concentration giving 50% net cell kill) [15]: 28900 nM; TGI [15]: 7660 nM; LC50 (concentration killing 50% of cells) [16]: 39600 nM; TGI [16]: 12000 nM; LC50 [17]: 29600 nM; TGI [17]: 5800 nM |
| COc1cc2nc(-c3ccc(C(F)(F)F)cc3)cc(OCCCN3CCC(O)CC3)c2cc1OC | 1650 | 1800 | 1680 | 667 | 5750 | 1430 | 1660 | 2570 |  |  |  |  |  |  |  |  |  |  |  | 0 |  |
| COc1cc2nc(-c3ccc(C(F)(F)F)cc3)cc(OCCCN3CCOCC3)c2cc1OC | 1040 | 1670 | 1000 | 520 |  | 288 | 1950 | 1550 |  |  |  |  |  |  |  |  |  |  |  | 50 |  |
| COc1cc2nc(-c3ccc(Cl)cc3)cc(OCCCN3CCOCC3)c2cc1OC | 2020 | 1980 | 1360 | 754 | 2990 | 832 | 2150 | 2490 |  |  |  |  |  |  |  |  |  |  |  | 50 |  |
| COc1cc2nc(-c3ccc(C(F)(F)F)cc3)cc(OCCCN3CCCCC3)c2cc1OC | 722 | 947 | 678 | 399 | 2080 | 325 | 734 | 1160 | 74800 | 10300 | 50600 | 13800 | 40800 | 10300 | 38800 | 11900 | 19900 | 4140 | 65500 | 20 | TGI [6]: 1200 nM; TGI [14]: 19700 nM; LC50 (concentration giving 50% net cell kill) [15]: 35000 nM; TGI [15]: 11000 nM; LC50 (concentration killing 50% of cells) [16]: 42200 nM; TGI [16]: 13800 nM; LC50 [17]: 43000 nM; TGI [17]: 9290 nM |
| COc1cc2nc(-c3ccc(Cl)cc3)cc(OCCCN3CCCCC3)c2cc1OC | 1900 | 2370 | 1020 | 604 | 2570 | 1100 | 1770 | 1560 |  |  |  |  |  |  |  |  |  |  |  | 20 |  |
